# Reference: article PMC2094070 (Nucleic Acids Research, 2007)
# Legend:
# [1] = system: cytosolic ribosomes in rabbit reticulocyte lysate; assay: Rabbit reticulocyte translation assay; format: biochemical; settings: read-out: IC50, inhibition of luciferase synthesis, luciferase mRNA, 30°C, 90 min
# Summary of the method: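 Rabbit reticulocyte lysate supplied cytosolic ribosomes to translate firefly luciferase control mRNA (500 ng), with amino acids (100 μM each) and RNasin. Aminoglycosides were added as serial dilutions, then incubated at 30°C for 90 min. Luciferase substrate was added and luminescent activity read. IC50 and the 100% value came from best-fit nonlinear regression.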
# [2] = system: M. smegmatis mutants carrying human–bacterial hybrid ribosomes (Homo sapiens helix 44 decoding site); assay: MIC broth microdilution, cells with human-bacterial hybrid ribosomes; format: cell-based, Mycobacterium smegmatis; settings: for MIC: M. smegmatis cells with Homo sapiens hybrid ribosomes, 37°C, 72 h; for Relative resistance (ratio of mutant to wild-type MIC): human hybrids versus wild-type M. smegmatis
# [3] = system: Mycobacterium smegmatis wild-type; assay: MIC broth microdilution, wild-type strain; format: cell-based; settings: 37°C, 72 h
# [4] = system: wild-type M. smegmatis 70S ribosomes; assay: Cell-free luciferase translation assay, wild-type ribosomes; format: biochemical; settings: read-out: IC50, inhibition of luciferase synthesis; Mycobacterium smegmatis wild-type ribosomes; coupled transcription–translation, 37°C, 60 min
# [5] = system: Mycobacterium smegmatis hybrids with a Blastocrithidia decoding region; assay: MIC broth microdilution, cells with Blastocrithidia hybrid ribosomes; format: cell-based; settings: M. smegmatis cells with Blastocrithidia hybrid ribosomes; 37°C, 72 h
# [6] = system: M. smegmatis Leishmania hybrids (Leishmania/Trypanosoma decoding site); assay: MIC broth microdilution, cells with Leishmania/Trypanosoma hybrid ribosomes; format: cell-based, Mycobacterium smegmatis; settings: for Relative resistance (ratio of mutant to wild-type MIC): Leishmania hybrids versus wild-type M. smegmatis; for MIC: M. smegmatis cells with Leishmania/Trypanosoma hybrid ribosomes, 37°C, 72 h
Compound,IC50 [1] [nM],MIC [2] [µg/mL],Relative resistance (ratio of mutant to wild-type MIC) [2],MIC [3] [µg/mL],IC50 [4] [nM],MIC [5] [µg/mL],Relative resistance (ratio of mutant to wild-type MIC) [6],MIC [6] [µg/mL]
neomycin,18000,>1024,≥ 1024,0.5,40,1,≥ 1024,>1024
kanamycin A,67000,>1024,≥ 1024,1,50,1,≥ 1024,>1024
"CNC(C)C1CCC(N)C(OC2C(N)CC(N)C(OC3OCC(C)(O)C(NC)C3O)C2O)O1 (stereo not shown) [Gentamicin, gentamicin]",,,≥ 1024,,,,≥ 1024,
"CCN[C@@H]1C[C@H](N)[C@@H](O[C@H]2OC(CN)=CC[C@H]2N)[C@H](O)[C@H]1O[C@H]1OC[C@](C)(O)[C@H](NC)[C@H]1O [Netilmicin, netilmicin]",58000,,≥ 1024,,50,,≥ 1024,
"NC[C@H]1O[C@H](O[C@H]2[C@H](O)[C@@H](O[C@H]3O[C@H](CO)[C@@H](O)[C@H](N)[C@H]3O)[C@H](N)C[C@@H]2N)[C@H](N)C[C@@H]1O [Tobramycin, tobramycin]",38000,,≥ 1024,,20,,≥ 1024,
"NC[C@@H]1O[C@H](O[C@H]2[C@@H](O)[C@H](O[C@@H]3[C@@H](O)[C@H](N)C[C@H](N)[C@H]3O[C@H]3O[C@H](CO)[C@@H](O)[C@H](O)[C@H]3N)O[C@@H]2CO)[C@H](N)[C@@H](O)[C@@H]1O [Paromomycin, paromomycin]",9200,,≥ 1024,,30,,,
"CN[C@@H]1[C@@H](O)[C@@H](O[C@@H]2[C@@H](O)[C@H](O[C@H]3O[C@H]([C@@H](C)O)[C@@H](O)[C@H](O)[C@H]3N)[C@@H](N)C[C@H]2N)OC[C@]1(C)O [Geneticin, geneticin (G418)]",200,,,,30,,,
